Measured values as given in ChEMBL document CHEMBL1124947, “Cationic antiprotozoal drugs. Trypanocidal activity of 2-(4'-formylphenyl)imidazo[1,2-a]pyridinium guanylhydrazones and related derivatives of quaternary heteroaromatic compounds” (J Med Chem, 1990).

What was measured:
Type in all cases: functional
Mus musculus [1] = experiment: Trypanocidal Activity at I.C.E. value 0.46 when administered subcutaneously.
Summary of the method: (§1)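 Blood-stage T. rhodesiense infection came from a standard inoculum lethal to all untreated mice. Drug was given by subcutaneous injection to groups of five mice. Survival beyond 30 days counted as cure. […] Sub-curative doses scored 0, and data were normalized at each dose.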

Mus musculus [2] = experiment: Trypanocidal Activity at I.C.E. value 0.58 when administered subcutaneously.
Summary of the method: (§2)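 Mice, in groups of five per dose, were given a standard inoculum of blood-stage T. rhodesiense that is lethal to all untreated controls, then dosed subcutaneously. Usually 11 dose levels were used (2^n × 0.42 mg/kg).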

Mus musculus [3] = experiment: Trypanocidal Activity at I.C.E. value 0.64 when administered subcutaneously.; summary of the method: as §2
Mus musculus [4] = experiment: Trypanocidal Activity at I.C.E. value 0.61 when administered perorally.
Mus musculus [5] = experiment: Trypanocidal Activity at I.C.E. value 0.67 when administered subcutaneously.; summary of the method: as §2
Mus musculus [6] = experiment: Trypanocidal Activity at I.C.E. value 0.59 when administered subcutaneously.; summary of the method: as §2
Mus musculus [7] = experiment: Trypanocidal Activity at I.C.E. value 0.26 when administered subcutaneously.; summary of the method: as §1
[8] = tested on: Trypanosoma brucei rhodesiense; experiment: In Vitro measurement of inhibition of thymidine uptake in cell culture of Trypanosoma rhodesiense; details: read-out: ID50 (the source's name)
Summary of the method: (§3)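 Parasites harvested from infected rats and incubated 3 h across a drug concentration series, usually 0.1–100 µg/mL. Incorporation of radiolabeled thymidine measured. ID50 is the concentration (µg/mL) producing 50% inhibition.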

Mus musculus [9] = experiment: Trypanocidal Activity at I.C.E. value 0.48 when administered perorally.
[10] = tested on: Trypanosoma brucei rhodesiense; experiment: In Vitro measurement of inhibition of leucine uptake in cell culture of Trypanosoma rhodesiense; details: read-out: ID50 (the source's name)
Summary of the method: (§4)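 Trypanosomes harvested from infected rats, cultured 3 h with several concentrations of drug, usually 0.1–100 µg/mL. Radiolabeled L-leucine uptake measured. ID50 is the concentration in µg/mL giving 50% inhibition of incorporation.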

Mus musculus [11] = experiment: Trypanocidal Activity at I.C.E. value 0.24 when administered subcutaneously.; summary of the method: as §1
Mus musculus [12] = experiment: Trypanocidal Activity at I.C.E. value 0.71 when administered subcutaneously.; summary of the method: as §2
Mus musculus [13] = experiment: Trypanocidal Activity at I.C.E. value 0.23 when administered subcutaneously.; summary of the method: as §1
Mus musculus [14] = experiment: Trypanocidal Activity at I.C.E. value 0.21 when administered subcutaneously.
[15] = tested on: Trypanosoma brucei rhodesiense; experiment: In Vitro measurement of inhibition of Leucine uptake in cell culture of Trypanosoma rhodesiense.; details: read-out: ID50 (the source's name); summary of the method: as §4
[16] = tested on: Trypanosoma brucei rhodesiense; experiment: In Vitro measurement of inhibition of thymidine uptake in cell culture of Trypanosoma rhodesiense.; details: read-out: ID50 (the source's name); summary of the method: as §3
Mus musculus [17] = experiment: Trypanocidal Activity at I.C.E. value 0.39 when administered subcutaneously.; summary of the method: as §1
Mus musculus [18] = experiment: Trypanocidal Activity at I.C.E. value 0.37 when administered subcutaneously.; summary of the method: as §1
Mus musculus [19] = experiment: Trypanocidal Activity at I.C.E. value 0.69 when administered subcutaneously.; summary of the method: as §2
Mus musculus [20] = experiment: Trypanocidal Activity at I.C.E. value 0.33 when administered subcutaneously.; summary of the method: as §1
Mus musculus [21] = experiment: Trypanocidal Activity at I.C.E. value 0.30 when administered subcutaneously.; summary of the method: as §1
Mus musculus [22] = experiment: Trypanocidal Activity at I.C.E. value 0.27 when administered subcutaneously.; summary of the method: as §1
[23] = tested on: Trypanosoma brucei rhodesiense; experiment: In Vitro measurement of inhibition of leucine uptake in cell culture of Trypanosoma rhodesiense.; details: read-out: ID50 (the source's name); summary of the method: as §4
Mus musculus [24] = experiment: Trypanocidal Activity at I.C.E. value 0.10 when administered perorally.
Mus musculus [25] = experiment: Trypanocidal Activity at I.C.E. value 0.29 when administered subcutaneously.; summary of the method: as §1
Mus musculus [26] = experiment: Trypanocidal Activity at I.C.E. value 0.31 when administered subcutaneously.; summary of the method: as §1
Mus musculus [27] = experiment: Trypanocidal Activity at I.C.E. value 0.43 when administered subcutaneously.; summary of the method: as §1
Mus musculus [28] = experiment: Trypanocidal Activity at I.C.E. value 0.19 when administered subcutaneously.
Mus musculus [29] = experiment: Trypanocidal Activity at I.C.E. value 0.57 when administered perorally.
Mus musculus [30] = experiment: Trypanocidal Activity at I.C.E. value 0.48 when administered subcutaneously.; summary of the method: as §1

Br.CC(NC(=N)N/N=C/c1ccc(-c2cn3ccccc3[n+]2C)cc1)c1ccco1.[Br-] (centres undefined)
CD50 (Mus musculus [1]): 1.6 mg/kg

C/N=C(\NC)N/N=C/c1ccc(-c2cn3ccccc3[n+]2C)cc1.I.[I-]
CD50 (Mus musculus [2]): 0.2 mg/kg

Br.CC/N=C(\NCC)N/N=C/c1ccc(/C=C/c2n(C)cc[n+]2C)cc1.[Br-]
CD50 (Mus musculus [1]): 1.6 mg/kg

Br.Cn1cc[n+](C)c1/C=C/c1ccc(/C=N/NC2=NCCN2)cc1.[Br-]
CD50 (Mus musculus [3]): 1.6 mg/kg

Br.C[n+]1c(-c2ccc(/C=N/NC3=NCCCN3)cc2)cn2ccccc21.[Br-]
CD50 (Mus musculus [4]): 6.6 mg/kg | CD50 (Mus musculus [5]): 0.1 mg/kg

Br.CCCNC(=N)N/N=C/c1ccc(-c2cn3ccccc3[n+]2C)cc1.[Br-]
CD50 (Mus musculus [6]): 0.1 mg/kg

Br.CN(C)C(=N)N/N=C/c1ccc(OCc2cn3ccccc3[n+]2C)cc1.[Br-]
CD50 (Mus musculus [7]): 3.3 mg/kg

Br.CC[S+]([O-])c1ccc2n(c1)cc(-c1ccc(/C=N/NC(=N)N)cc1)[n+]2C.[Br-] (centres undefined)
CD50 (Mus musculus [3]): 1.6 mg/kg

Br.Cn1c(COc2ccc(/C=N/NC(=N)N)cc2)[n+](C)c2ccccc21.[Br-]
IC50 [8]: 1.9 µg/mL | CD50 (Mus musculus [9]): 13 mg/kg | CD50 (Mus musculus [5]): 0.4 mg/kg | IC50 [10]: 6.1 µg/mL

C[n+]1c(-c2ccc(/C=N/NC(N)=S)cc2)cn2ccccc21.Cc1ccc(S(=O)(=O)[O-])cc1
CD50 (Mus musculus [11]): 106 mg/kg

Br.Cc1ccn2cc(-c3ccc(/C=N/NC(=N)NO)cc3)[n+](C)c2c1.[Br-]
IC50 [8]: 0.9 µg/mL | IC50 [10]: 0.7 µg/mL | CD50 (Mus musculus [12]): 0.2 mg/kg

Br.C[n+]1c(COc2ccc(/C=N/NC(=N)NO)cc2)cn2cc(C(F)(F)F)ccc21.[Br-]
CD50 (Mus musculus [6]): 6.6 mg/kg

Cc1ccc(S(=O)(=O)O)cc1.Cc1ccc(S(=O)(=O)[O-])cc1.Cn1cc[n+](C)c1COc1ccc(/C=N/NC(=N)N2CCCC2)cc1
CD50 (Mus musculus [13]): 6.6 mg/kg

Br.CN1CCN(C(=N)N/N=C/c2ccc(-c3cn4ccccc4[n+]3C)cc2)CC1.[Br-]
CD50 (Mus musculus [14]): 3.3 mg/kg

C[n+]1c(-c2ccc(C(=N)N)cc2)cn2ccccc21.Cl.[Cl-]
CD50 (Mus musculus [14]): 26 mg/kg

Cc1ccc(S(=O)(=O)O)cc1.Cc1ccc(S(=O)(=O)[O-])cc1.Cc1ccc2n(c1)cc(-c1ccc(/C=N/NC(=N)N3CCSC3)cc1)[n+]2C
IC50 [15]: 0.5 µg/mL | IC50 [16]: > 10 µg/mL | CD50 (Mus musculus [17]): 6.6 mg/kg

Br.Cc1ccn2cc(-c3ccc(/C=N/NC(=N)N4CCN(C)CC4)cc3)[n+](C)c2c1.[Br-]
CD50 (Mus musculus [11]): 3.3 mg/kg

Br.Cc1ccc2n(c1)cc(-c1ccc(/C=N/NC(=N)NN3CCOCC3)cc1)[n+]2C.[Br-]
CD50 (Mus musculus [18]): 3.3 mg/kg

Br.Cc1ccc2n(c1)cc(/C=C/c1ccc(/C=N/NC(=N)NO)cc1)[n+]2C.[Br-]
CD50 (Mus musculus [19]): 3.3 mg/kg

Br.CNC(=N)N/N=C/c1ccc(-c2c([N+](=O)[O-])n3ccccc3[n+]2C)cc1.[Br-]
CD50 (Mus musculus [20]): 0.4 mg/kg | IC50 [8]: 5.4 µg/mL | IC50 [10]: 3.4 µg/mL

Br.CCCC/N=C(/NCCCC)N/N=C/c1ccc(-c2cn3ccc(C)cc3[n+]2C)cc1.[Br-]
CD50 (Mus musculus [11]): 53 mg/kg

Br.Cc1cccc2n1cc(COc1ccc(/C=N/NC3=NCCN3)cc1)[n+]2C.[Br-]
CD50 (Mus musculus [3]): 0.8 mg/kg

Br.CC/N=C(\NCC)N/N=C/c1ccc(OCc2n(C)cc[n+]2C)cc1.[Br-]
CD50 (Mus musculus [21]): 13 mg/kg

Br.CCSc1ccc2n(c1)cc(-c1ccc(/C=N/NC3=NCCN3)cc1)[n+]2C.[Br-]
CD50 (Mus musculus [19]): 3.3 mg/kg

C[n+]1ccc(COc2ccc(/C=N/NC(=O)c3ccc(N)cc3)cc2)cc1.Cc1ccc(S(=O)(=O)[O-])cc1
CD50 (Mus musculus [22]): 26 mg/kg

C[n+]1c(COc2ccc(/C=N/Nc3ccccn3)cc2)cn2ccccc21.Cc1ccc(S(=O)(=O)[O-])cc1
IC50 [8]: 7.9 µg/mL | CD50 (Mus musculus [13]): 53 mg/kg | IC50 [10]: 10.1 µg/mL

Br.Cn1cc[n+](C)c1COc1ccc(/C=N/NC2=NCCN2)cc1.[Br-]
CD50 (Mus musculus [18]): 3.3 mg/kg

Br.C/N=C(/NC)N/N=C/c1ccc(-c2cn3ccc(C)cc3[n+]2C)cc1.[Br-]
CD50 (Mus musculus [2]): 0.4 mg/kg

Br.CCNC(=N)N/N=C/c1ccc(-c2cn3ccccc3[n+]2C)cc1.[Br-]
IC50 [16]: 0.4 µg/mL | IC50 [23]: 0.5 µg/mL | CD50 (Mus musculus [6]): 0.1 mg/kg

Br.CC/N=C(\NCC)N/N=C/c1ccc(OCc2n(C)c3ccccc3[n+]2C)cc1.[Br-]
CD50 (Mus musculus [24]): 212 mg/kg | CD50 (Mus musculus [25]): 6.6 mg/kg

Br.Cc1ccn2cc(-c3ccc(/C=N/NC(=N)NN4CCOCC4)cc3)[n+](C)c2c1.[Br-]
CD50 (Mus musculus [26]): 0.8 mg/kg

Br.C[n+]1c(-c2ccc(/C=N/NC(=N)N3CCOCC3)cc2)cn2ccccc21.[Br-]
CD50 (Mus musculus [20]): 0.4 mg/kg

C[n+]1c(-c2ccc(/C=N/Nc3nc(N)nc(N)n3)cc2)cn2ccccc21.Cc1ccc(S(=O)(=O)[O-])cc1
CD50 (Mus musculus [27]): 6.6 mg/kg

Br.Cc1ccc2n(c1)cc(-c1ccc(/C=N/NC(=N)N(C)C)cc1)[n+]2C.[Br-]
CD50 (Mus musculus [27]): 0.8 mg/kg

Br.Cn1c[n+](Cc2ccc(/C=N/NC3=NCCN3)cc2)c2ccccc21.[Br-]
CD50 (Mus musculus [24]): 424 mg/kg | IC50 [8]: 11.1 µg/mL | CD50 (Mus musculus [28]): 3.3 mg/kg | IC50 [10]: > 10 µg/mL

Br.C[n+]1c(COc2ccc(/C=N/NC(=N)N3CCCC3)cc2)cn2cc(C(F)(F)F)ccc21.[Br-]
CD50 (Mus musculus [22]): 26 mg/kg

Cc1ccc(S(=O)(=O)[O-])cc1.Cn1c(COc2ccc(/C=N/NC(=O)c3ccc(N)cc3)cc2)[n+](C)c2ccccc21
CD50 (Mus musculus [18]): 6.6 mg/kg

Cc1ccc(S(=O)(=O)O)cc1.Cc1ccc(S(=O)(=O)[O-])cc1.Cn1c(COc2ccc(/C=N/NC(=N)N3CCCC3)cc2)[n+](C)c2ccccc21
CD50 (Mus musculus [29]): 6.6 mg/kg | CD50 (Mus musculus [20]): 0.8 mg/kg

C[n+]1c(/C=C/c2ccc(/C=N/NC(=O)c3ccc(N)cc3)cc2)cn2ccccc21.Cc1ccc(S(=O)(=O)[O-])cc1
CD50 (Mus musculus [2]): 6.6 mg/kg

Br.Cc1ccc2n(c1)cc(COc1ccc(/C=N/NC3=NCCCN3)cc1)[n+]2C.[Br-]
CD50 (Mus musculus [19]): 0.8 mg/kg

Br.C[n+]1c(-c2ccc(/C=N/NC(=N)N)cc2)cn2c1CCCC2.[Br-]
CD50 (Mus musculus [27]): 0.4 mg/kg

C[n+]1c(-c2ccc(/C=N/NC3N=NC(=S)N3N)cc2)cn2ccsc21.[Br-] (centres undefined)
CD50 (Mus musculus [14]): 212 mg/kg | IC50 [8]: 2.4 µg/mL | IC50 [10]: 4.6 µg/mL

C[n+]1c(-c2ccc(/C=N/Nc3nccs3)cc2)cn2ccsc21.[Br-]
CD50 (Mus musculus [26]): 26 mg/kg

Cc1ccc2n(c1)cc(-c1ccc(/C=N/Nc3nc[nH]n3)cc1)[n+]2C.[Br-]
IC50 [8]: 3.8 µg/mL | CD50 (Mus musculus [17]): 13 mg/kg

Cc1ccc2n(c1)cc(-c1ccc(/C=N/Nc3ccccn3)cc1)[n+]2C.[Br-]
CD50 (Mus musculus [30]): 0.8 mg/kg

C[n+]1c(COc2ccc(/C=N/Nc3nccs3)cc2)cn2ccccc21.[Br-]
CD50 (Mus musculus [22]): 53 mg/kg

C[n+]1c(-c2ccc(/C=N/Nc3ncccn3)cc2)cn2ccccc21.[Br-]
CD50 (Mus musculus [7]): 6.6 mg/kg
